Assay outcomes deposited in PubChem by several laboratories.
Most compounds without a hit are left out; they make up all but 5.3% or so of the library.
PLK1 PBD inh = blocks phosphopeptide binding to human Plk1 polo box domain; inhibition, %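 (tested at about 20 µM)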; Plk1 PBD phosphopeptide binding, fluorescence polarization; 97,000 tested, 0.13% active; P53350; in the data active means inhibition above about 34%, passing the limit was not always enough
EphB4 ephrin blk = blocks human EphB4 binding to ephrin-B2. inhibition, % at 7 µM. EphB4 LBD / TNYL-RAW-Alexa532 peptide, fluorescence polarization. 97,000 tested, 0.15% active;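 active means inhibition above the screen-wide mean inhibition plus 3 SD, cut at about 15% in these data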
PLK1 kinase inh = blocks human PLK1 kinase activity | recombinant PLK1 kinase, TR-FRET peptide phosphorylation | inhibition, % at 10 µM | 97,000 tested, 0.53% active;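 active means inhibition of 50% or more in the single-concentration screen; inactive means inhibition below 50%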
Rev-RRE block = HIV Rev-RRE protein-RNA interaction inhibition; P05866; Rev peptide-RRE RNA binding, FRET; inhibition, % at 8 µM; 97,000 tested, 0.79% active; AID 704;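 active means inhibition above the screen-wide mean plus 3 SD, cut at about 35% in these data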
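Test system – labelled RRE RNA duplex and labelled Rev peptide · Signal – fluorescein-to-Cy5 FRET, 480 nm excitation · Evaluation – % inhibition of FRET ratio versus controls · Benchmarks – DMSO low control, neomycin B high control · Incubation – 5 min RNA-compound premix plus 15 min binding step, 25 °C · Medium – HEPES pH 7.5 salt buffer with EDTA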
FAK blocker = inhibitors of human focal adhesion kinase; Q05397; biochemical FAK kinase activity assay; inhibition, %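 (tested at 7 µM)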; 97,000 tested, 0.84% active; in the data active means inhibition above about 19%
Target sequence (Q05397 whole entry, looked up): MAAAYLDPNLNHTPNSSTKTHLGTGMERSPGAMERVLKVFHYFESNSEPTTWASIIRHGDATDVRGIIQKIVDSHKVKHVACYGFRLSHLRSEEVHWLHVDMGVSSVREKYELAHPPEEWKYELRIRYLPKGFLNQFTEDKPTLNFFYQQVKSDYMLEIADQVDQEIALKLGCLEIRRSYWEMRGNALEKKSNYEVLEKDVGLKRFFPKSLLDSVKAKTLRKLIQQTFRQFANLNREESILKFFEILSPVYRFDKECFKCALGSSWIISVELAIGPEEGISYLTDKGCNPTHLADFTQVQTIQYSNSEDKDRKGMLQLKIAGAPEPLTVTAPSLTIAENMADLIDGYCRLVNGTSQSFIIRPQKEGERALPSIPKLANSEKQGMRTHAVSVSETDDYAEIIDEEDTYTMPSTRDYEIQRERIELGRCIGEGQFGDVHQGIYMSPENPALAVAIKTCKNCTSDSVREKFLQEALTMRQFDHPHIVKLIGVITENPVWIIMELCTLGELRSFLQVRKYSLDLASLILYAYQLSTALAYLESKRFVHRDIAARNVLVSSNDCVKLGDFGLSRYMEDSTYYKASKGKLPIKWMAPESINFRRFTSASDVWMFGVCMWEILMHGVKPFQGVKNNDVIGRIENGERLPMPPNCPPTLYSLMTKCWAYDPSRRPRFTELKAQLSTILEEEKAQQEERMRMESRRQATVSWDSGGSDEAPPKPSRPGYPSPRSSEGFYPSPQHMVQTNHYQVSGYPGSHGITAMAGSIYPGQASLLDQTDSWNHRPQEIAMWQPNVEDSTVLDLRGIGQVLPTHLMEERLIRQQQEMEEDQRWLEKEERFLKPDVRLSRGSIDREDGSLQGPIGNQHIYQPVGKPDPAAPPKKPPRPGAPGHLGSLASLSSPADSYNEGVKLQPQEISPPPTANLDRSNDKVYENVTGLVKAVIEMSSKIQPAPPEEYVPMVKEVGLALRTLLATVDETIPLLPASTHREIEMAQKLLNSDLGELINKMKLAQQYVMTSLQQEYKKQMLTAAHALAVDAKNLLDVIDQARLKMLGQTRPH
Cav3 T inh = human Cav3.2 channel inhibition, primary screen. AID 449739. B-score at 10 µM. Cav3.2-expressing cells, Fluo-4 calcium fluorescence FDSS; stronger effect = lower value. O95180. 100,000 tested, 4% active;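 active means single-dose well whose peak fluorescence ratio is a statistical outlier from its plate by either plate-standardised score or position-corrected B-score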
Each line names hits and unclear results; the compound was inactive in the other large screens; [ ] = remark or other dose.

O=C(CSc1nc(Cc2ccccc2)nc2ccccc12)Nc1nc2c(s1)CCCC2	Cav3 T inh -4.75
COc1ccc2cc(C3(C)NC(=O)NC3=O)ccc2c1 (centres undefined)	Rev-RRE block 36.9
COc1cc(C)nc(-n2nc(C)cc2OC)n1	none (no result: PLK1 PBD inh, EphB4 ephrin blk, PLK1 kinase inh, Rev-RRE block, FAK blocker)
Cc1onc(-c2c(Cl)cccc2Cl)c1C(=O)NCc1ccco1	none
CCC1CCc2c(sc3nc(SCC(=O)NCc4ccco4)n(-c4ccccc4)c(=O)c23)C1 (centres undefined)	none
O=c1cc(C(F)(F)F)nc(-n2[nH]c3c(c2=O)CCCC3)[nH]1	Rev-RRE block 66.7
O=C(Nc1nc2ccccc2s1)C1CC(=O)N(c2ccc(Br)cc2)C1 (centres undefined)	none
CN(C)c1nc(SCc2ccccc2)nc(N2CCOCC2)n1	none
Cc1ccc(-c2cc(N)n(Cc3ccc(Cl)cc3)n2)cc1	Cav3 T inh -4.97
O=C(NCc1ccco1)C1CCN(c2nc3ccccc3n2Cc2ccccc2F)CC1	Cav3 T inh -7.1
COc1ccc(-c2onc(C)c2-c2ccc(C(=O)OC(C)C)o2)c(O)c1	Cav3 T inh -5.2
CCCNc1nc(C)cc(-c2cc(-c3ccc(Cl)cc3)on2)n1	none (no result: PLK1 PBD inh, EphB4 ephrin blk, PLK1 kinase inh, Rev-RRE block, FAK blocker)
COc1ccc(-c2c(C3=CCCCC3)oc3ccc(-c4ccc5c(c4)OCO5)cc23)cn1	none (no result: PLK1 PBD inh, EphB4 ephrin blk, PLK1 kinase inh, Rev-RRE block, FAK blocker)
O=S(=O)(Nc1ccc(S(=O)(=O)N2CCCCC2)cc1)c1ccc(Br)s1	Cav3 T inh -5.42
N#Cc1c(NC(=O)CCn2cnc3ccccc3c2=O)oc(-c2ccccc2)c1-c1ccccc1	Cav3 T inh -9.4
COc1ccc(NC(=O)CSc2ccc3c4c(cccc24)C(=O)c2ccccc2-3)cc1	Rev-RRE block 125.3[fluorescence artefact?]
Cc1ccc(C)c(NC(=O)c2nc(-c3ccccc3)n(-c3ccccc3)n2)c1	Cav3 T inh -5.8
O=C(NC(=S)N(Cc1ccccc1)Cc1ccccc1)c1ccccc1F	Cav3 T inh -6.16
Cc1cccc(-c2noc(-c3cc4ccccc4oc3=O)n2)c1	none
COCn1c(-c2ccc(OC)c(OC)c2)nc2ccccc21	none
CCCCNC(=O)C1CCN(c2nc(OC)nc(OC)n2)CC1	none
O=S(=O)(NCCSc1ccc(Cl)cc1)c1ccc(F)cc1	Cav3 T inh -7.7
CC1CC(C)CN(CCCNC(=O)Cc2c(C(=O)O)n(C)c3ccccc23)C1 (centres undefined)	none
COc1cccc(NC(=O)C23CCC(C)(C(=O)O2)C3(C)C)c1 (centres undefined)	none
Cn1c(SCC(=O)Nc2nc3c(s2)CCCC3)nnc1-c1ccccc1	Cav3 T inh -6.05
Nc1c(-c2cccc(Cl)c2)cnn1-c1cccc(C(F)(F)F)c1	none
COC(C[C@H]1O[C@H]1C(=O)COCc1ccccc1)OC	none (no result: PLK1 PBD inh, EphB4 ephrin blk, PLK1 kinase inh, Rev-RRE block, FAK blocker)
O=C(Nc1ccc(S(=O)(=O)N2CCCc3ccccc32)cc1)C1CCCO1 (centres undefined)	none
CN(C)S(=O)(=O)Oc1ccsc1C(=O)Nc1ccc(Cl)c(Cl)c1	none
Cc1cc(S(=O)(=O)NCc2ccco2)c(C)s1	none
C=CCn1c(SCC(=O)/C(C#N)=C(\C)N)nnc1C1CCCCC1	none
CCN(CCCNC(=O)CC(C(=O)N1CCc2ccccc21)n1ccnc1)c1ccccc1 (centres undefined)	Cav3 T inh -4.6
Cc1cc(C)c(C)c(S(=O)(=O)N2CCN(CC(=O)NC(=O)NCc3ccccc3)CC2)c1C	none
COc1cccc(-c2nc(CS(=O)CC(=O)NC3CCCC3)c(C)o2)c1 (centres undefined)	PLK1 kinase inh 66
COc1ccc(-c2nc(CS(=O)CC(=O)NC3CCCc4ccccc43)c(C)o2)cc1OC (centres undefined)	PLK1 kinase inh 69
CC(O)C1CCC2C3CC[C@H]4CC(O)CCC4(C)C3CC3(OCCO3)C12C (some centres undefined)	none
Cc1cc(C)c(N2CCN(S(=O)(=O)N3CCCCCC3)CC2)c(C)c1	none
Cc1ccc2c3c1C1(C(=O)N3C(C)(C)CC2C)C(C#N)=C(N)Oc2cc(O)ccc21 (centres undefined)	Cav3 T inh -8.95
CC(C)C(=O)Nc1cccc(NC(=S)NC(=O)c2ccc([N+](=O)[O-])cc2)c1	Cav3 T inh -4.02
COc1ccc(-n2c(C)cc(C(=O)Cn3nnc4ccccc4c3=O)c2C)cc1	none
Cc1ccc(SCCNS(=O)(=O)c2ccc(F)cc2)cc1	Cav3 T inh -8.7
Cc1cc(C)cc(N(CC(=O)N2CCc3ccccc32)S(=O)(=O)c2c(C)noc2C)c1	Cav3 T inh -5.46
O=C(Nc1ccccc1)N1CCN(c2ccc(F)cc2)CC1	none
COc1ccc([C@@H]2C=C(C(=O)O)O[C@H](OCCCCO)C2)cc1	none (no result: PLK1 PBD inh, EphB4 ephrin blk, PLK1 kinase inh, Rev-RRE block, FAK blocker)
Cc1ccc2nc(N3CCN(C=O)CC3)nc(-c3ccccc3)c2c1	none
CCN=C1SC(CC(=O)NCCc2ccc(OC)cc2)C(=O)N1CC (centres undefined)	none
CCn1c(SCC(=O)Nc2oc(-c3ccccc3)c(-c3ccccc3)c2C#N)nnc1-c1ccco1	Cav3 T inh -4.72
O=C(Nc1nc2ccccc2s1)C1CC(=O)N(c2ccc(F)cc2)C1 (centres undefined)	Cav3 T inh -4.57
Cc1onc(-c2c(Cl)cccc2Cl)c1C(=O)N/N=C(\N)COc1ccc(Cl)cc1	Cav3 T inh -4.97
COc1ccc(NC(=S)NCCN2CCOCC2)c(OC)c1	none
COCCn1nnnc1CN(Cc1cc2cc(OC)c(OC)cc2[nH]c1=O)C1CCCC1	none
CCOC(=O)c1[nH]c2cc(OC)c(OC)cc2c1NC(=O)CN1CCN(c2ccc(OC)cc2)C(C)C1 (centres undefined)	Cav3 T inh -5.4
CCCCC(CC)Cn1c2nc3ccccc3nc2c2c(=N)oc(C)nc21 (centres undefined)	Rev-RRE block 36.6 (no result: Cav3 T inh)
CN1CC(=O)NC1=NC(=O)C12CC3CC(CC(C3)C1)C2	none
O=C(CN1C(=O)c2ccccc2C1=O)Nc1cccc2cccnc12	Cav3 T inh -11
COc1ccccc1CN1[C@@H](CC(C)=O)c2cc(C(F)(F)F)ccc2S1(=O)=O	none (no result: PLK1 PBD inh, EphB4 ephrin blk, PLK1 kinase inh, Rev-RRE block, FAK blocker)
Cc1ccc(-c2nc(C3CCCN(S(=O)(=O)c4ccc(C)cc4)C3)no2)cc1 (centres undefined)	PLK1 kinase inh 67.0 (no result: Cav3 T inh)
O=c1ccn(-c2cccc(C(F)(F)F)c2)nc1-c1ccn(-c2cccc(Cl)c2)n1	Cav3 T inh -5.7
Cc1ccc2nc3sc(C(=O)Nc4ccc(N5CCOCC5)cc4)c(N)c3cc2c1	none (no result: Cav3 T inh)
